Assay outcomes: PubChem, The Scripps Research Institute Molecular Screening Center
The list is not random: actives were taken first. Their share in the collection is about 1.8%.
CHRM4 antagonist: CHRM4 antagonism in calcium assay | CHO-hM4 cells, ACh EC80, Fluo-8 calcium fluorescence | inhibition, % at 3 µM | 360,000 tested, 0.73% active | AID 624125;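 active = inhibition above its plate's cutoff, the mean inhibition of sample wells plus 3 SD, cut at about 27% in these data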;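 also: 0% = acetylcholine EC80 with DMSO and 100% = DMSO without agonist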
Target sequence (P08173 whole entry, looked up): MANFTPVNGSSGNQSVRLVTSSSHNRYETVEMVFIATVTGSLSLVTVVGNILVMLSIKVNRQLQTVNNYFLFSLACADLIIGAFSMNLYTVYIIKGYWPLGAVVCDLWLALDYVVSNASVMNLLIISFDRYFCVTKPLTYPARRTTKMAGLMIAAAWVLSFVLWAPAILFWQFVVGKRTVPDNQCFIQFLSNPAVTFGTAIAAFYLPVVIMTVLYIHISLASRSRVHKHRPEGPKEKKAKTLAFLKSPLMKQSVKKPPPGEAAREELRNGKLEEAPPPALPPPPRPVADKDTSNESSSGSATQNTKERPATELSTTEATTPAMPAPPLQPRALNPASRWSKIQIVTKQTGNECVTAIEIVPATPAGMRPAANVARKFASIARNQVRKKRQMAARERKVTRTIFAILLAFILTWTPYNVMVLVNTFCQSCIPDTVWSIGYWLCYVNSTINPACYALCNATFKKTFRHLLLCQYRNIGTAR
CHRM5 PAM: CHRM5 positive allosteric modulation; P08912; CHO-K1 hM5, Fluo-8 calcium, ACh EC20 PAM; 0% = ACh EC20, 100% = ACh EC100; activation, % at 3 µM; 360,000 tested, 0.3% active;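 active = activation above the run cutoff, the mean activation of all test compounds plus 3 SD, cut at about 18% in these data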
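Measured by: Fluo-8 calcium fluorescence; material: human M5 receptor in CHO-K1 cells; schedule: Post-acetylcholine fluorescence recording 140 s; benchmarks: low control EC20 acetylcholine (0%), high control EC100 acetylcholine (100%); read-out: Max/basal fluorescence ratio as % of EC20–EC100 ACh window; compound: single dose, 3 µM nominal final test concentration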
M4 ag: agonists of human muscarinic M4 receptor (CHRM4) | activation, % at 3 µM | 360,000 tested, 0.14% active | P08173 | AID 624127 | CHO-K1 hM4/Gqi5, Fluo-8 calcium fluorescence; vehicle 0%, full acetylcholine response 100%;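 active = activation above the run mean over all test wells plus 3 SD, cut at about 32% in these data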;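 also: peak over basal fluorescence ratio per well then scaled between controls; 0% = DMSO wells and 100% = acetylcholine at EC100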
CHRM4 PAM: CHRM4 positive allosteric modulation; P08173; CHO-K1 hM4/Gqi5, Fluo-8 calcium fluorescence, ACh EC20; 0% = ACh EC20, 100% = maximal ACh; activation, % at 3 µM; 360,000 tested, 0.4% active;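 active = activation above its plate's cutoff, the mean activation of sample wells plus 3 SD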
CHRM5 agonist: CHRM5 agonism in calcium assay | 360,000 tested, 0.19% active | activation, % at 3 µM | CHO-K1 hM5 cells, Fluo-8 calcium fluorescence; 0% DMSO wells, 100% maximal acetylcholine response | P08912;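 active = activation above the run's mean over test compounds plus 3 SD, cut at about 23% in these data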;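 also: signal is peak over basal fluorescence ratio across the kinetic read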
M5 antag: antagonists of human muscarinic M5 receptor (CHRM5); P08912; CHO-hM5 cells, Fluo-8 calcium fluorescence, ACh EC80; inhibition, % at 3 µM; 360,000 tested, 0.59% active; AID 624040;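 active = inhibition above a per-plate cutoff, the mean of that plate's test compounds plus 3 SD, cut at about 27% in these data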;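 also: 0% = acetylcholine EC80 with DMSO and 100% = DMSO without agonist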
The depositor's hits bear a star; ! = not confirmed by another sample.

SMILES	CHRM4 antagonist	CHRM5 PAM	M4 ag	CHRM4 PAM	CHRM5 agonist	M5 antag
COc1cc(/C=C/C(=O)OCC(=O)N2c3ccccc3NC(=O)C2(C)C)cc(OC)c1OC	19	-34	25	-10	7	24
Cc1cc(SCC(=O)O)nc2ccccc12	-8	18*!	1	14	3	-12
COC(=O)c1ccc2nc(-c3cccc(Br)c3)c(Cc3ccsc3)n2c1	-15	1	0	21*	1	-10
COc1ccc(OC)c(NC(=O)c2cccc(NC(=O)c3ccccc3C(=O)O)c2)c1	-3	-2	0	0	0	3
CN(CC(=O)N1CCN(C2CCCCC2)CC1)S(=O)(=O)c1cccc2nsnc12	29*	-2	2	1	0	2
O=C(Oc1ccc(Br)cc1C(=S)N1CCCC1)c1ccccc1F	-11	-11	1	-6	-5	9
COc1cccc(S(=O)(=O)Nc2cccc(C(=O)N3CCCC3)c2)c1	-2	-1	0	-1	-3	5
O=C(Nc1ccc(S(=O)(=O)N2CCCCC2)cc1)c1ccc(CN2CCc3ccccc3C2)cc1	40*	-12	8	-16	-4	16
COc1ccc(-c2cn3cccnc3n2)cc1NS(=O)(=O)c1ccccc1	-8	-1	2	7	-1	-4
CC1=NNC(=O)/C1=C\c1cn(-c2ccccc2)nc1-c1ccc(F)cc1	3	-4	6	-7	21	50*
COCC(=O)N(Cc1cc2ccc(C)cc2[nH]c1=O)c1cccc(C)c1	-4	1	0	-5	1	-8
COc1ccc2[nH]c3c(c2c1)CCN1C(=O)C(CC(=O)NCc2cccc(C(F)(F)F)c2)C[C@H](C(=O)N2CCCCC2)[C@@]31CCc1ccccc1 (some centres undefined)	0	10	0	8	1	-1
CC(=O)N1CCN(S(=O)(=O)c2cccc(C(=O)NC3CCCC(C)C3C)c2)CC1 (centres undefined)	-12	-1	1	1	-1	12
CCOC(=O)C1CCCN(C(=S)Nc2ccc(OC)cc2)C1 (centres undefined)	11	-18	7	-10	34*	7
CCOC(=O)C1CCN(C2CCN(Cc3nc(-c4ccccc4)no3)CC2)CC1	0	-7	4	-11	-5	9
CC(=O)NC(C)(c1ccccc1)c1nc(-c2cc(F)cc(F)c2)cs1 (centres undefined)	-1	-4	1	-1	-3	2
CN1CCCN(C(c2ccccc2)c2ccc(Cl)cc2)CC1 (centres undefined)	83*	-19	9	-19	2	99*
O=C(NN=Cc1c(O)ccc2ccccc12)c1ccc2c(c1)OCO2	-8	10	3	23*	5	-4
CCOC(=O)c1nnc(-c2ccccc2)nc1Sc1ccccc1Cl	-11	-2	0	1	0	29*
CCc1nnc(NS(=O)(=O)c2ccc(NC(=S)NC(=O)/C=C/c3ccc(C(C)C)cc3)cc2)s1	27*	-21	-1	-13	-7	12
CC(C(=O)Nc1ccc2c(c1)OCCO2)N1Cc2ccccc2C1=O (centres undefined)	-1	-6	0	3	-5	24
Cc1c(Br)c([N+](=O)[O-])nn1CC(=O)N1CCN(C23CC4CC(CC(C4)C2)C3)CC1	17	3	1	-9	-8	-4
Cc1ccc(-n2c(C)cc(/C=C3\NC(=O)NC3=O)c2C)c(C)c1	35*	0	-1	-24	-6	-1
COc1ccc(Cn2nnnc2C(CC(C)C)N2CCC(C(N)=O)CC2)cc1 (centres undefined)	-17	21*	2	9	-3	-2
CC1=NOC(=O)/C1=C/c1ccc(-c2ccc(Cl)cc2)o1	34*	-7	9	-2	2	17
